From ChEMBL document CHEMBL4665761, “Optimizing the Benefit/Risk of Acetyl-CoA Carboxylase Inhibitors through Liver Targeting” (J Med Chem, 2020) come the findings set out here.

The term AUC(0-t) denotes exposure summed from dosing to a finite time, without extrapolation to infinity. As a reminder, the Tmax is the time from dosing to the highest level. A word on the IC50: it is the concentration at which inhibition is half-maximal. As usually defined, the inhibition in vivo is the drop in the measured response relative to a control, in per cent. What is called half-life is the time in which the quantity being followed falls by half.

Structures are written as SMILES.

The nature of data set [1]: Ratio of drug uptake in Wistar-Hannover rat unbound liver to plasma concentration at 30 mg/kg, po after 6 hrs by LC/MS-MS analysis. The data set is classed as ADME, organism-based. The following applies: other tissue. Put shortly: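 Male Wistar-Hannover rats (n = 2 or 3) dosed orally as a suspension in 0.5% methyl cellulose with 0.1% Tween 80. Plasma and liver sampled 6 h post-dose. Kp is total liver/plasma; Kpu,u uses unbound fractions from equilibrium dialysis of plasma and liver.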

Data set [2] is described as follows: AUC (0 to 24 hrs) in Wistar-Hannover rat plasma at 4 mg/kg, po and measured up to 24 hrs by LC/MS-MS analysis. The data set is classed as ADME, organism-based. The arrangement: route oral, dose 4 mg/kg, time <=24. A digest of the protocol: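 Male Wistar-Hannover rats (240–350 g), housed singly after 1 week of acclimation, were dosed orally. AUC0–24 came from plasma concentration–time data by the linear trapezoidal rule, averaged for n = 2. Lower detection limit was 1 ng/mL.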

Data set [3] can be described thus: Drug uptake in Wistar-Hannover rat liver at 30 mg/kg, po after 6 hrs by LC/MS-MS analysis. The data set is classed as ADME, organism-based. Conditions: read-out: Drug uptake. A digest of the protocol: (§1)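 Male Wistar-Hannover rats, n = 2 or 3, given an oral suspension in 0.5% methyl cellulose with 0.1% Tween 80; one compound was dosed as the HCl salt. Total plasma and liver concentrations were measured 6 h post-dose. Kp = liver/plasma total concentration. Kpu,u uses fu values from equilibrium dialysis.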

Data set [4] in a line: Tmax in Wistar-Hannover rat plasma at 4 mg/kg, po and measured up to 24 hrs by LC/MS-MS analysis. The data set is classed as ADME, organism-based. Put shortly: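 Plasma concentration–time data, n = 2, averaged. Cmax and Tmax read directly from the data. AUC0–24 by the linear trapezoidal rule. F calculated as dose-normalized AUC PO/IV.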
The nature of data set [5]: Drug uptake in Wistar-Hannover rat assessed as plasma concentration at 30 mg/kg, po after 6 hrs by LC/MS-MS analysis. Type of data set: ADME, organism-based. Put shortly: as §1
Data set [6] in a line: Genotoxicity in Salmonella typhimurium TA98 by Ames test. The following applies: salmonella enterica subsp. enterica serovar typhimurium. Type of data set: toxicity. A digest of the protocol: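 Ames test in Salmonella strains TA98, TA100, TA1535 and TA1537, run with and without aroclor-induced rat liver S9 plus NADPH.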
(In general: In the Ames test, an excess of revertant colonies over the control signals mutagenicity.)

The target in data set [7] is Acetyl-CoA carboxylase 2 (Homo sapiens, UniProt O00763). Briefly: Uncompetitive inhibition of human ACC2 incubated for 15 mins in presence of ATP by Line weaver-Burk plot analysis. A digest of the protocol:
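Radioenzymatic assay with purified ACC isozymes, measuring [14C]-bicarbonate incorporation into [14C]-malonyl-CoA. Mode of inhibition taken from substrate concentration-dependence experiments varying ATP or carbonate. IC50 dose-response run at saturating ATP.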

Data set [8] in a line: Inhibition of DNL in Sprague-Dawley rat assessed as reduction in DNL level in lung at 300 mg/kg, po pretreated with 1 hr followed by [14C]-acetate treatment and measured after 1 hr relative to control. Type of data set: functional. The following applies: time 2 hrs. A digest of the protocol: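 Sprague-Dawley rats given single oral doses of 0.03–300 mg/kg in 0.5% methyl cellulose vehicle, n = 16 per dose. Read-out is incorporation of 14C-acetate into lipids in liver, bone marrow and lung, measured at 2 h post-dose relative to vehicle. Data are mean ± SEM. EC50 is reported with a 95% confidence interval.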

The target of data set [9] is Cytochrome P450 2D6 (Homo sapiens, UniProt P10635). In words: inhibition of CYP2D6 in human liver microsomes. Type of data set: ADME. For orientation: Liver microsomes are vesicles of endoplasmic reticulum, rich in cytochrome P450 enzymes.
Data set [10] in a line: Half life in cynomolgus monkey plasma at 1 mg/kg, iv and measured up to 72 hrs by LC/MS-MS analysis. The data set is classed as ADME, organism-based, Macaca fascicularis. A digest of the protocol: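 Cynomolgus monkeys dosed 1 mg/kg IV as the tris salt in 2% N-methylpyrrolidone/98% sulfobutylether-β-cyclodextrin (12.5%) in 50 mM TRIS, pH 8.0, or PO as the tris salt. Plasma was analysed by LC-MS/MS, n = 2. CL = IV dose/AUC; Vss = dose/(AUC × elimination rate constant); Cmax taken from observed data.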

Data set [11] in a line: Drug excretion in Wistar-Hannover rat urine at 1 mg/kg, iv and measured up to 24 hrs by LC/MS-MS analysis. The following applies: read-out: Drug excretion. The data set is classed as ADME, organism-based.
Data set [12] concerns the target UDP-glucuronosyltransferase 2B7 (Homo sapiens, UniProt P16662). Briefly: Inhibition of UGT2B7 in human liver microsomes incubated for 60 mins in presence of UDPGA by LC-MS/MS analysis. The data set is classed as ADME.
Data set [13] is described as follows: Unbound plasma concentration in Sprague-Dawley rat at 300 mg/kg, po. Type of data set: ADME, organism-based. The following applies: in vivo. Put shortly: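 Sprague-Dawley rats given a single oral dose in 0.5% methyl cellulose vehicle. Unbound plasma concentration measured at 300 mg/kg.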

Sequence of UDP-glucuronosyltransferase 2B7 (P16662 whole entry): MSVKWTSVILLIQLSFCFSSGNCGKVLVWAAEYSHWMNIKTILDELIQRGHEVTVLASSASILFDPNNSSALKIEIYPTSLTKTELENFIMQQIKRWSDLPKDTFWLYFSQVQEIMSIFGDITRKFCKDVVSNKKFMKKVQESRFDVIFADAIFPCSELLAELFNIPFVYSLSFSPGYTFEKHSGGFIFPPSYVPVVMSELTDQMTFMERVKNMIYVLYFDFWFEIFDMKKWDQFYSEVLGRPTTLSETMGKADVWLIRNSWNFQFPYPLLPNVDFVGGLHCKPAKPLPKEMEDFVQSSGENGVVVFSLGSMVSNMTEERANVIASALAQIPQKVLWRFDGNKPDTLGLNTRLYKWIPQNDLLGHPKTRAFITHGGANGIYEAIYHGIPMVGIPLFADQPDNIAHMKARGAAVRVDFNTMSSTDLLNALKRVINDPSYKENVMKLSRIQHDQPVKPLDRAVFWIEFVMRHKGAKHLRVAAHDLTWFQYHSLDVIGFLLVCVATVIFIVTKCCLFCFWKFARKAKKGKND
Sequence of Cytochrome P450 2D6 (P10635 whole entry): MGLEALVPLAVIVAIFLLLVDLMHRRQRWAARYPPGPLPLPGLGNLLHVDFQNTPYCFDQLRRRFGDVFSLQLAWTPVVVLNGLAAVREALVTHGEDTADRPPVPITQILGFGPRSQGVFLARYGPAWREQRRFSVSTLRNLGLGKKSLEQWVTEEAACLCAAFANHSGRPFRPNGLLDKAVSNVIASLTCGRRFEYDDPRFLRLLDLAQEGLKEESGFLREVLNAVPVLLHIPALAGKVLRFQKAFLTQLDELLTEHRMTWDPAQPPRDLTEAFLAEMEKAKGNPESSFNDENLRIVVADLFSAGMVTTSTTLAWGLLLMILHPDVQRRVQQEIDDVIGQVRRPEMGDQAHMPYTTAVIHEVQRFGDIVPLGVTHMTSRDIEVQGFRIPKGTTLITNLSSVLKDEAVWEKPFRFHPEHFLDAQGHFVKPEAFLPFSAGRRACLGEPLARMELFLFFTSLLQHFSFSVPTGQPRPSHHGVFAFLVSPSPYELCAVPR
Sequence of Acetyl-CoA carboxylase 2 (O00763 whole entry): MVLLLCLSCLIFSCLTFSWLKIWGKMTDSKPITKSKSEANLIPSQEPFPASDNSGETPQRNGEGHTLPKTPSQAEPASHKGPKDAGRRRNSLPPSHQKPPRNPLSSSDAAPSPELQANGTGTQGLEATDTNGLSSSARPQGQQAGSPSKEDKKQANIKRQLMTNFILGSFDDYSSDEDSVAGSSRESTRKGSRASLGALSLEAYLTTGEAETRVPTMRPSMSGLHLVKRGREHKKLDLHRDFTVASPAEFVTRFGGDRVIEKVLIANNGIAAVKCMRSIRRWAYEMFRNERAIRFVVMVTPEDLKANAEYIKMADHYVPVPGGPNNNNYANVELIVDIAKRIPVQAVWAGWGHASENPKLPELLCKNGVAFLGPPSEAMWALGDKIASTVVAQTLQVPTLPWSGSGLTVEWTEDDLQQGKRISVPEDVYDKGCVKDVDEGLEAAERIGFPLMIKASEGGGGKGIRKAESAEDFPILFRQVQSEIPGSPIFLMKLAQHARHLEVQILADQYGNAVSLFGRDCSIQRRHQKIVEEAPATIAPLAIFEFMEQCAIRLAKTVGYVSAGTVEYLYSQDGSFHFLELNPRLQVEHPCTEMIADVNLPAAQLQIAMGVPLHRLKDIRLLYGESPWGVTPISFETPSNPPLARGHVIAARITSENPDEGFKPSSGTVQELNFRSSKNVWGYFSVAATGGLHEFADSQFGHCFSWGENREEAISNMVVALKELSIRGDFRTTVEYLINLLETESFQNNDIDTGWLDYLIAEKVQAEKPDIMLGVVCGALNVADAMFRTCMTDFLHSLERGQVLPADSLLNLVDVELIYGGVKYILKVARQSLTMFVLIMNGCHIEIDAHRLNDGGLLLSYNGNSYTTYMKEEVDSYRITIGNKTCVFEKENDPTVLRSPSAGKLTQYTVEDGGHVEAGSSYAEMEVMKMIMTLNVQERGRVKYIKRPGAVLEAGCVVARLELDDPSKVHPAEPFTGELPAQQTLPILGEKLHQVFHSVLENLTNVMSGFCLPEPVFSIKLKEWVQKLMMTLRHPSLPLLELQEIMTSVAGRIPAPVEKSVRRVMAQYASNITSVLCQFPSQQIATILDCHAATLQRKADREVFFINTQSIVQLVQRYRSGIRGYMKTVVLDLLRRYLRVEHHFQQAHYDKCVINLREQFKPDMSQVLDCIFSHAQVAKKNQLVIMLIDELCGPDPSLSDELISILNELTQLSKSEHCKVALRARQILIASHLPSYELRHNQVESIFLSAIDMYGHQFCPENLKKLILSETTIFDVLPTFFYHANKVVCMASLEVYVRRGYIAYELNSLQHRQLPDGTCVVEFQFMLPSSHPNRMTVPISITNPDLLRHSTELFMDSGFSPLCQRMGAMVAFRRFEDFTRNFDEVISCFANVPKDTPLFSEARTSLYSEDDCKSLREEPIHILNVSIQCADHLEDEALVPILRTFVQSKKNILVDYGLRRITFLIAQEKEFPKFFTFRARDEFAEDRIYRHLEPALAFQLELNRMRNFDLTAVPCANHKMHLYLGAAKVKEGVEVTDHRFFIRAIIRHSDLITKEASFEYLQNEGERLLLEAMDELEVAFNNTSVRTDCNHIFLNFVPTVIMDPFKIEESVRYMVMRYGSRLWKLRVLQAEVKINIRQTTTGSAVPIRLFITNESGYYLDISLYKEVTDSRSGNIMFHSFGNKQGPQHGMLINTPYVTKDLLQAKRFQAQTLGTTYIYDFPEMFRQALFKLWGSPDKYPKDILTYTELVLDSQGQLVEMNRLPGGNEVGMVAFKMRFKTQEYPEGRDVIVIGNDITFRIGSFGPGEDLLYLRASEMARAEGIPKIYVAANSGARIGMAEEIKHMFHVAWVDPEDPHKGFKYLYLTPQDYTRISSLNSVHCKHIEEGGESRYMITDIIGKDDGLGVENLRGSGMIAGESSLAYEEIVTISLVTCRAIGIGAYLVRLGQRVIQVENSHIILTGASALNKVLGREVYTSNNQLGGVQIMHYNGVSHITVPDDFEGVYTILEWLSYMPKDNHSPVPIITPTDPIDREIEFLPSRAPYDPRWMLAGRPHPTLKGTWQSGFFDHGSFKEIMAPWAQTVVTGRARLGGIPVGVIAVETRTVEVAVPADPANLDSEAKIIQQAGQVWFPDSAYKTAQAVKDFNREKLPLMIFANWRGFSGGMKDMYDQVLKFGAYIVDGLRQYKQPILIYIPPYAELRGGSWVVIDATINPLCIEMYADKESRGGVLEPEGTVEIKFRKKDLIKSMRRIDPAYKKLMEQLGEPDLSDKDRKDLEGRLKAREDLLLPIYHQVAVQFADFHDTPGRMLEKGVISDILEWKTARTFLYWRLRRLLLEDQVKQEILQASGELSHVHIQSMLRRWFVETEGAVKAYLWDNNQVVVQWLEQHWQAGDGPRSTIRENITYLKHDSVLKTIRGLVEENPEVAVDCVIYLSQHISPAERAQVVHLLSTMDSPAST

For `COc1cc(C(=O)N2CCC3(CC2)CC(=O)c2nn(C(C)(C)C)cc2O3)cc(-c2ccc(C(=O)O)cc2)n1`, in [1], the Ratio is listed as 376. The AUC(0-t) in [2] was 322 ng·h/mL. The values for the concentration at 6 h in [3] and in data set [5] were 38100 ng/mL and 41.7 ng/mL, respectively. In addition, in data set [4], the Tmax was 0.75 h.

`COc1cc(C(=O)N2CCC3(CC2)CC(=O)c2c(cnn2C(C)C)C3)cc(-c2ccc(C(=O)O)cc2)n1` [CLESACOSTAT]: the Activity result in data set [6] is “Non-Toxic”. Moreover, the IC50 was 0.00866 µM in data set [7], over 50 µM in data set [9] and over 20 µM in data set [12]. The inhibition in vivo at 300 mg/kg in data set [8] amounted to 29%. The molecule also had a half-life in data set [10] of 11 h. Besides, the dose excreted at 24 h in [11] is under 2%. In [13], the “Cp(f)” value turned out to be 119.4 nM.
